Series [1] in a line: Genotoxicity in Salmonella typhimurium TA1535 harboring pSK1002 assessed as umu gene induction at 1 mg/ml in presence of Sprague-Dawley rat liver S9 fraction after by SOS/umu assay relative to control. The class given is toxicity, organism-based. To be noted: salmonella enterica subsp. enterica serovar typhimurium, read-out: FC.
Series [2] in a line: Genotoxicity in Salmonella typhimurium TA1535 harboring pSK1002 assessed as survival at 1 mg/ml in absence of Sprague-Dawley rat liver S9 fraction after by SOS/umu assay relative to control. To be noted: salmonella enterica subsp. enterica serovar typhimurium, read-out: Survival. The class given is toxicity, organism-based.
The nature of series [3]: Genotoxicity in Salmonella typhimurium TA1535 harboring pSK1002 assessed as survival at 1 mg/ml in presence of Sprague-Dawley rat liver S9 fraction after by SOS/umu assay relative to control. The conditions noted are these: salmonella enterica subsp. enterica serovar typhimurium, read-out: Survival. The class given is toxicity, organism-based.
The nature of series [4]: Genotoxicity in Salmonella typhimurium TA1535 harboring pSK1002 assessed as umu gene induction at 1 mg/ml in absence of Sprague-Dawley rat liver S9 fraction after by SOS/umu assay relative to control. The class given is toxicity, organism-based. To be noted: salmonella enterica subsp. enterica serovar typhimurium, read-out: FC.
The target of series [5] is T1, HSP90 (Plasmodium falciparum 3D7) (UniProt Q8IL32).
T1 sequence (whole entry): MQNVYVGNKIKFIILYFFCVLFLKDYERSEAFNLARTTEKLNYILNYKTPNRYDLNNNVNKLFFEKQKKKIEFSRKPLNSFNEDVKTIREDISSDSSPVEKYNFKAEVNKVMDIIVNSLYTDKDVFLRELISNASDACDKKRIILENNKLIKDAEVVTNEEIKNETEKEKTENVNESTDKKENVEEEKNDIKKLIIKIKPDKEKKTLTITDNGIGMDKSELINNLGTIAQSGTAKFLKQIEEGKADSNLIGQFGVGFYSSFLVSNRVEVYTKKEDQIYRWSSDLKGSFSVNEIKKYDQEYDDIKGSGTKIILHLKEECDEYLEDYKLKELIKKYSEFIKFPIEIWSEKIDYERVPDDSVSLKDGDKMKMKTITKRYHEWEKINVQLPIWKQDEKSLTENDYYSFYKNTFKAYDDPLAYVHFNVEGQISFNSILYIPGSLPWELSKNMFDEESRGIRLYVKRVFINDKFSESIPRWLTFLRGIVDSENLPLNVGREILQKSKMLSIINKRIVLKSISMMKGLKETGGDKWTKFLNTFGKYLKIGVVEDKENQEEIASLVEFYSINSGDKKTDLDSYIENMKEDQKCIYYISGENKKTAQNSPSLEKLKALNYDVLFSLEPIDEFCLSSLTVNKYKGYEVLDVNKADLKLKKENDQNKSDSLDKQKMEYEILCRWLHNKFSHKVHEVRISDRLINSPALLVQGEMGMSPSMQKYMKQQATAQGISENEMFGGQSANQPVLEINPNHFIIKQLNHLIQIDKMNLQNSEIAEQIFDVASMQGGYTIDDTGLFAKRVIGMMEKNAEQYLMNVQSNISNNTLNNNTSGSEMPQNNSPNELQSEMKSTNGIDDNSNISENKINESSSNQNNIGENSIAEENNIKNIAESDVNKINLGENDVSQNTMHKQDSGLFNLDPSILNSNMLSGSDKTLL
Briefly: Binding affinity to Plasmodium falciparum HSP90 nucleotide binding domain by SPR analysis. Summed up: (§1)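 Purified PfHsp90 and PfGRP94 nucleotide-binding domains were amine-coupled to a CM5 chip (3000 and 7000 RU, respectively), with a blank reference surface. Seven compound concentrations (0.4 nM–1 mM) were injected in triplicate at 30 µL/min, 25 °C, in random order. Running buffer: 10 mM HEPES pH 7.4, 150 mM NaCl, 0.005% P20, 1% DMSO, 2 mM MgCl2. Kd came from double-referenced sensorgrams.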

The nature of series [6]: Selectivity index, ratio of CC50 for human HepG2A16 cells to IC50 for GFP-fused Plasmodium berghei sporozoites infected in human HepG2A16 cells. The class given is toxicity, cell-based. To be noted: read-out: Ratio CC50/IC50. The method, boiled down: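 HepG2-A16 cells were grown at 3 × 10^4 per well on collagen and infected with GFP P. berghei sporozoites (5 × 10^3 to 1 × 10^4 per well) from A. stephensi salivary glands. Compounds were added at infection, from 10 µg/mL top plus seven serial dilutions, and refreshed at 3 h and then every 24 h. After 40 h at 37 °C, EEFs were methanol-fixed, anti-Hsp70 immunolabelled and counted by high-content imaging. SI = HepG2 CC50 / liver-stage IC50.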

The test system of series [7] is Plasmodium falciparum. The experiment in a line: Antiplasmodial activity against Plasmodium falciparum FCR-3 sporozoites infected in human primary hepatocytes treated simultaneously with infection by DAPI staining based HCS analysis. The class given is functional, organism-based, FCR-3/Gambia.
The test system of series [8] is Plasmodium falciparum. The experiment in a line: Binding affinity to Plasmodium falciparum GRP94 nucleotide binding domain by SPR analysis. Summed up: as §1
The target in series [9] is T1, HSP90 (Plasmodium falciparum 3D7). The experiment in a line: Binding affinity to Plasmodium falciparum HSP90 nucleotide binding domain at 0.5 mM by SYPRO orange dye based DSF analysis. Summed up:
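Recombinant P. falciparum Hsp90 or GRP94 nucleotide-binding domain (0.05–0.2 mg/mL, optimized per protein) in 25 mM HEPES pH 7.5, 250 mM NaCl. Compound final concentration was 0.5 mM, with SYPRO Orange at 1:1000. Samples were heated from 18 to 90 °C at 1 °C/min. Tm was taken as the Boltzmann-fit inflection point. ΔTm = Tm with ligand minus Tm without, and shifts beyond ±1 °C were counted significant.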

For series [10], the system named is Plasmodium falciparum. The experiment in a line: Antiplasmodial activity against chloroquine-sensitive Plasmodium falciparum 3D7 late forms infected in human RBC incubated for 15 mins followed by compound removal and further incubation for 48 hrs by [3H]-hypoxanthine incorporation assay. In kind it is functional, organism-based. The conditions noted are these: 3D7, Erythrocyte.

The test system of series [11] is Plasmodium falciparum. Briefly: Antiplasmodial activity against Plasmodium falciparum 3D7 ring stage forms infected in immunoliposome encapsulated compound pre-loaded human RBC by [3H]-hypoxanthine incorporation assay. In kind it is functional, organism-based. The conditions noted are these: 3D7, Erythrocyte.
Series [12] can be described thus: Drug internalization in liposomes assessed as zeta potential at 500 uM in presence of pH 7.4 PBS buffer solution (reference value: -16.48 mV). The conditions noted are these: artificial membrane, pH 7.4, 500 µM. The class given is physicochemical. Summed up:
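Zeta potential of liposomes loaded with compound (500 µM drug per 10 mM lipid), measured in the pH 4.0 citrate hydration buffer and again after buffer exchange to PBS pH 7.4; drug-free liposomes of the same lipid composition served as reference.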

For series [13], the system named is Plasmodium falciparum. Briefly: Antiplasmodial activity against chloroquine-sensitive Plasmodium falciparum 3D7 ring forms infected in human RBC incubated for 15 mins followed by compound removal and further incubation for 48 hrs by [3H]-hypoxanthine incorporation assay. The class given is functional, organism-based. To be noted: 3D7, Erythrocyte.
Series [14] relates to Plasmodium falciparum. Briefly: Ratio of IC50 for antiplasmodial activity against Plasmodium falciparum 3D7 late stage forms infected in immunoliposome encapsulated compound pre-loaded human RBC by [3H]-hypoxanthine incorporation assay to IC50 for antiplasmodial activity against Plasmodium falciparum 3D7 late stage forms infected in human non-washed human RBC containing full drug dosages by [3H]-hypoxanthine incorporation assay. In kind it is functional.

Series [15] concerns Plasmodium falciparum. The experiment in a line: Antiplasmodial activity against chloroquine-sensitive Plasmodium falciparum 3D7 late forms infected in human RBC using compound encapsulated in to immunoliposome targeted to GPA incubated for 15 mins followed by compound removal and further incubation for 48 hrs by [3H]-hypoxanthine incorporation assay. The class given is functional, organism-based. The conditions noted are these: 3D7, Erythrocyte.

Series [16] in a line: Genotoxicity in Salmonella typhimurium TA1535 harboring pSK1002 assessed as survival at 0.0005 mg/ml in presence of Sprague-Dawley rat liver S9 fraction after by SOS/umu assay relative to control. The class given is toxicity, organism-based. To be noted: salmonella enterica subsp. enterica serovar typhimurium, read-out: Survival.

Calls of active or inactive are those of the source. The calls are words filed in the database; no cut-off is given here.

Consider `COc1ccccc1C1=CCN(CCC(O)c2ccc(F)cc2)CC1` (configuration not stated), for which the fold induction at 1 mg/ml in series [1] is 1; in series [4] it was 0.3. For the same compound, the viability at 1 mg/ml in [2] stood at 82.3%; in series [3], 32.2%.
As to `N#Cc1ccc(N2CCC(NCCC(O)c3ccc(F)c4ccccc34)CC2)c(Cl)c1` (configuration not stated), the result (in series [5]; in the series with Plasmodium falciparum [8]; in [9]) was inactive. In addition, the selectivity ratio in series [6] was found to be 2.3. Further, the IC50 result in the series on Plasmodium falciparum [7] is “Not Active”.
Regarding `N#Cc1ccc(N2CCC(NCCC(O)c3ccc(F)c4ccccc34)CC2)c(C(F)(F)F)c1` (stereo in doubt; 72), the IC50 is 916 nM with Plasmodium falciparum [10]; 514 nM in the series with Plasmodium falciparum [11]; 867 nM with Plasmodium falciparum [13]; “Not Active” with Plasmodium falciparum [7]; 175 nM with Plasmodium falciparum [15]. In addition, the selectivity ratio in [6] stood at 2.3. Further, the Activity in [12] is on record as -18.2 mV. The “Ratio IC50” value in the series on Plasmodium falciparum [14] worked out at 1.5.
As for `OC(CCN1CCN(C(c2ccccc2)c2ccccc2)CC1)c1ccc(F)c2ccccc12` (configuration not stated), the result (in series [5]; in the series on Plasmodium falciparum [8]; in series [9]) was inactive. Moreover, the selectivity ratio in [6] came to 3.7. The concentration for half-maximal inhibition (IC50) result in the series on Plasmodium falciparum [7] is “Not Active”.
For `N#Cc1ccc(N2CCC(NCCC(O)c3ccc(F)c4ccccc34)CC2)c(Br)c1` (configuration not stated), the outcome (in series [5]; with Plasmodium falciparum [8]; in series [9]) was inactive.
With `OC(CCN1CCN(C(c2ccccc2)c2ccccc2)CC1)c1ccc(F)c(F)c1` (configuration not stated), the viability at 0.0005 mg/ml in [16] came to 94.7%.
`OC(CCN1CCN(c2ccccc2C(F)(F)F)CC1)c1ccc(F)c2ccccc12` (stereo in doubt; 55): the fold induction at 1 mg/ml turned out to be 0.4 in series [1] and 0.3 in series [4]. Further, the results for the viability at 1 mg/ml in series [2] and in series [3] were 229% and 164%, respectively.
With `COc1ccccc1N1CCN(CCC(O)c2ccc(F)c3ccccc23)CC1` (configuration not stated), the result (in series [5]; in the series on Plasmodium falciparum [8]; in [9]) was inactive.
Regarding `OC(CCN1CCN(c2ccccc2C(F)(F)F)CC1)c1ccc(F)cc1` (configuration not stated), the fold induction at 1 mg/ml in series [1] stood at 0.3; in series [4], 0.1. Further, the viability at 1 mg/ml amounted to 244% in [2] and 97% in series [3].
